Measurements taken from ChEMBL document CHEMBL4665761, “Optimizing the Benefit/Risk of Acetyl-CoA Carboxylase Inhibitors through Liver Targeting” (J Med Chem, 2020).

Tests used:
[1] = Aqueous solubility of compound at pH 7.4 using tris(hydroxymethyl)aminomethane (tris) salt form of compound; format: physicochemical; details: buffer
[2] = Aqueous solubility of compound at pH 6.5 using tris(hydroxymethyl)aminomethane (tris) salt form of compound; format: physicochemical; details: buffer
[3] = Aqueous solubility of compound at pH 1.2 using tris(hydroxymethyl)aminomethane (tris) salt form of compound; format: physicochemical; details: buffer
[4] = Oral bioavailability in cynomolgus monkey plasma at 5 mg/kg using tris(hydroxymethyl)aminomethane (tris) salt form of compound and measured up to 24 hrs by LC/MS-MS analysis; format: ADME, organism-based, Macaca fascicularis
Summary of the method: (§1)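 Plasma concentration–time data, n = 2, averaged. Cmax and Tmax read directly from the data. AUC0–24 by the linear trapezoidal rule. F calculated as dose-normalized AUC PO/IV.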

[5] = Oral bioavailability in Wistar-Hannover rat plasma at 5 mg/kg tris(hydroxymethyl)aminomethane (tris) salt form of compound and measured up to 24 hrs by LC/MS-MS analysis; format: ADME, organism-based; summary of the method: as §1
[6] = AUC (0 to 24 hrs) in cynomolgus monkey plasma at 5 mg/kg, po tris(hydroxymethyl)aminomethane (tris) salt form of compound and measured up to 24 hrs by LC/MS-MS analysis; format: ADME, organism-based, Macaca fascicularis; set-up: route oral, dose 5 mg/kg, time <=24
Summary of the method: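 Cynomolgus monkeys received an oral dose. AUC0–24 came from plasma concentration–time data by the linear trapezoidal rule, averaged for n = 2.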

[7] = AUC (0 to 24 hrs) in Wistar-Hannover rat plasma at 5 mg/kg, po tris(hydroxymethyl)aminomethane (tris) salt form of compound and measured up to 24 hrs by LC/MS-MS analysis; format: ADME, organism-based; set-up: route oral, dose 5 mg/kg, time <=24
Summary of the method: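 Male Wistar-Hannover rats (240–350 g), housed singly after 1 week of acclimation, were dosed orally. AUC0–24 came from plasma concentration–time data by the linear trapezoidal rule, averaged for n = 2. Lower detection limit was 1 ng/mL.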

[8] = Tmax in cynomolgus monkey plasma at 5 mg/kg, po tris(hydroxymethyl)aminomethane (tris) salt form of compound and measured up to 24 hrs by LC/MS-MS analysis; format: ADME, organism-based, Macaca fascicularis; summary of the method: as §1
[9] = Tmax in Wistar-Hannover rat plasma at 5 mg/kg, po tris(hydroxymethyl)aminomethane (tris) salt form of compound and measured up to 24 hrs by LC/MS-MS analysis; format: ADME, organism-based; summary of the method: as §1
[10] = Cmax in cynomolgus monkey plasma at 5 mg/kg, po tris(hydroxymethyl)aminomethane (tris) salt form of compound and measured up to 24 hrs by LC/MS-MS analysis; format: ADME, organism-based, Macaca fascicularis; set-up: route oral, dose 5 mg/kg, time <=24
Summary of the method: (§2)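 Cynomolgus monkeys dosed 1 mg/kg IV as the tris salt in 2% N-methylpyrrolidone/98% sulfobutylether-β-cyclodextrin (12.5%) in 50 mM TRIS, pH 8.0, or PO as the tris salt. Plasma was analysed by LC-MS/MS, n = 2. CL = IV dose/AUC; Vss = dose/(AUC × elimination rate constant); Cmax taken from observed data.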

[11] = Cmax in Wistar-Hannover rat plasma at 5 mg/kg, po tris(hydroxymethyl)aminomethane (tris) salt form of compound and measured up to 24 hrs by LC/MS-MS analysis; format: ADME, organism-based; set-up: route oral, dose 5 mg/kg, time <=24
[12] = Half life in cynomolgus monkey plasma at 5 mg/kg, po tris(hydroxymethyl)aminomethane (tris) salt form of compound and measured up to 24 hrs by LC/MS-MS analysis; format: ADME, organism-based, Macaca fascicularis; summary of the method: as §2
[13] = Half life in Wistar-Hannover rat plasma at 5 mg/kg, po tris(hydroxymethyl)aminomethane (tris) salt form of compound and measured up to 24 hrs by LC/MS-MS analysis; format: ADME, organism-based
[14] = Ratio of drug uptake in cynomolgus monkey unbound liver to plasma concentration at 1 mg/kg, iv tris(hydroxymethyl)aminomethane (tris) salt form of compound after 6 hrs by LC/MS-MS analysis; format: ADME, organism-based, Macaca fascicularis; details: other tissue
Summary of the method: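 Cynomolgus monkeys (n = 2) given a single IV dose as tris salt in 2% N-methylpyrrolidone / 98% sulfobutylether-betacyclodextrin (12.5%) in 50 mM TRIS buffer, pH 8.0. Plasma and liver sampled 6 h post-dose. Total concentrations converted to unbound using equilibrium-dialysis fu in plasma and liver. Ratio taken as mean free liver over free plasma concentration.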

[15] = Drug uptake in cynomolgus monkey liver at 1 mg/kg, iv tris(hydroxymethyl)aminomethane (tris) salt form of compound after 6 hrs by LC/MS-MS analysis; format: ADME, organism-based, Macaca fascicularis; details: read-out: Drug uptake
Summary of the method: (§3)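 Monkeys, n = 2, given 1 mg/kg IV as the tris salt in 2% N-methylpyrrolidone/98% sulfobutylether-β-cyclodextrin (12.5%) in 50 mM TRIS, pH 8.0. Plasma and liver concentrations were taken 6 h post-dose.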

[16] = Drug uptake in cynomolgus monkey assessed as plasma concentration at 1 mg/kg, iv tris(hydroxymethyl)aminomethane (tris) salt form of compound after 6 hrs by LC/MS-MS analysis; format: ADME, organism-based, Macaca fascicularis; summary of the method: as §3
[17] = Ratio of drug uptake in cynomolgus monkey liver to plasma at 1 mg/kg, iv tris(hydroxymethyl)aminomethane (tris) salt form of compound after 6 hrs by LC/MS-MS analysis; format: ADME, organism-based, Macaca fascicularis; details: liver and plasma
Summary of the method: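 Cynomolgus monkeys (n = 2) given 1 mg/kg IV as the tris salt in 2% N-methylpyrrolidone/98% sulfobutylether-β-cyclodextrin (12.5%) in 50 mM TRIS pH 8.0. Liver and plasma taken 6 h post-dose.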

solubility [1]: 4.77 mM
solubility [2]: 3.98 mM
solubility [3]: 1.32 mM
bioavailability [4]: 52%
bioavailability [5]: 48%
AUC(0-t) [6]: 36200 ng·h/mL
AUC(0-t) [7]: 2490 ng·h/mL
Tmax [8]: 1.13 h
Tmax [9]: 0.54 h
Cmax [10]: 5780 ng/mL
Cmax [11]: 390 ng/mL
half-life [12]: 11 h
half-life [13]: 5.6 h
Ratio [14]: 230
concentration at 6 h [15]: 1300 ng/mL
concentration at 6 h [16]: 88 ng/mL
Kp at 6 h [17]: 15
SMILES: COc1cc(C(=O)N2CCC3(CC2)CC(=O)c2c(cnn2C(C)C)C3)cc(-c2ccc(C(=O)O)cc2)n1.NC(CO)(CO)CO [CLESACOSTAT TROMETHAMINE]
